# Experimental data collected from several papers.
SMILES,target or system,assay,system,conditions,measurement,value
CO[C@H]1/C=C/O[C@@]2(C)Oc3c(C)c(O)c4c(O)c(c(/C=N/N5CCN(C)CC5)c(O)c4c3C2=O)NC(=O)/C(C)=C\C=C\[C@H](C)[C@H](O)[C@@H](C)[C@@H](O)[C@@H](C)[C@H](OC(C)=O)[C@@H]1C,Mycobacteroides chelonae,microbial growth,,72 h,MIC,< 0.78 µM
COC(=O)c1cc(-c2cccc(NC(=O)Nc3ccccc3F)c2)on1,Mycobacteroides chelonae,"microbial growth, broth dilution",ATCC35752,48 h,MIC,> 64 µg/mL
CC(C)c1ccc(/C=C/c2nc3ccccc3c(=O)n2-c2cccc(O)c2)cc1,Enterococcus faecium,"microbial growth, broth dilution",NCTC7171,,MIC,> 128 µg/mL
O=C(O)c1cc(Cl)ccc1-c1ccc(Cl)cc1C(=O)Nc1ccc2c(c1)Cc1ccccc1-2,Trypanosoma brucei,"parasite growth, resazurin",,72 h,EC50,28.5 µM
COC(=O)c1cc(-c2cccc(NC(=S)Nc3ccc(OC)cc3)c2)on1,Mycobacteroides chelonae,"microbial growth, broth dilution",ATCC35752,48 h,MIC,> 64 µg/mL
CC[C@H](C)[C@@H]([C@@H](CC(=O)N1CCC[C@H]1[C@H](OC)[C@@H](C)C(=O)N[C@@H](Cc1ccccc1)C(=O)O)OC)N(C)C(=O)[C@@H](NC(=O)[C@H](C(C)C)N(C)C(=O)CCc1cn(CCOCCOCCOCCOCC(=O)NCc2ccc(CN3C(=O)[C@H]4CC(=O)N[C@H](C(=O)O)CC(=O)NCC(=O)N[C@@H](CCCNC(=N)N)C(=O)NC[C@H]3C(=O)N4)cc2)nn1)C(C)C,M21,"cell growth or viability, MTT",,72 h,IC50,> 1 µM
O=C(NOC[C@H](O)CO)c1ccc(F)c(F)c1Nc1ccc(I)cc1F,MB002,cell growth or viability,,7 days,IC50,> 10 µM
O=C(Nc1cccc(-c2cc(C(=O)O)no2)c1)Nc1ccc(Cl)c(Cl)c1,Mycobacteroides chelonae,"microbial growth, broth dilution",ATCC35752,48 h,MIC,> 64 µg/mL
C#Cc1ccc(/C=C/c2nc3ccccc3c(=O)n2-c2cccc(O)c2)cc1,Enterococcus faecium,"microbial growth, broth dilution",NCTC7171,,MIC,32 µg/mL
O=C1[O][Pt]2([NH][C@@H]3CCCC[C@H]3[NH]2)[O]C1=O,HD-MB03,cell growth or viability,,7 days,IC50,2.33 µM
COC(=O)c1cc(-c2cccc(NC(=S)NC3CCCCC3)c2)on1,Mycobacteroides chelonae,"microbial growth, broth dilution",ATCC35752,48 h,MIC,> 64 µg/mL
O=c1c2ccccc2nc(/C=C/c2ccc(C(F)(F)F)cc2)n1-c1cccc(O)c1,Enterococcus faecium,"microbial growth, broth dilution",NCTC7171,,MIC,32 µg/mL
